# HNF4A DNA FP – change in binding of human HNF4A to DNA, primary screen, biochemical, fluorescence polarization, FITC-DNA; Hepatocyte nuclear factor 4-alpha (Homo sapiens), P41235; 1 h; activity change, % at 10 µM; 360,000 tested, 0.3% active; AID 1224865, 2016; in the data active = activity change above about 30%, passing the limit was not always enough
# Rpn11 block – Rpn11 (PSMD14) deubiquitinase inhibitors, primary screen, biochemical, fluorescence polarization, uHTS. 26S proteasome non-ATPase regulatory subunit 14 (Homo sapiens), O00487. human 26S proteasome, Ub4-pepOG fluorescence polarization; 20S core pre-blocked with epoxomicin. inhibition, % at 20 µM. 360,000 tested, 0.59% active;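 active = inhibition at 20 µM, scaled to each plate's controls, above about 33%, limit read from the data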
# Target sequence (O00487 whole entry, looked up): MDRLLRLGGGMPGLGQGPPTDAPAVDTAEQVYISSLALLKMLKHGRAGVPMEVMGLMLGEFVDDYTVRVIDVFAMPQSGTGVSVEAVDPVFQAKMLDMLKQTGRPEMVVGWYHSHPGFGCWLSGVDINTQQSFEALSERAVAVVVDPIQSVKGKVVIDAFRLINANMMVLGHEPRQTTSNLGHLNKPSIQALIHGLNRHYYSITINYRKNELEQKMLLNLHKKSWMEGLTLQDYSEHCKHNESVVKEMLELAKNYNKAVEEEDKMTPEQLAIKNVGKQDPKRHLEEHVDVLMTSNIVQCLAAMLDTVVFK
# CSN inh – inhibitors of CSN-mediated cullin deneddylation, primary screen, biochemical, fluorescence polarization, uHTS. COP9 signalosome complex subunit 5 (Homo sapiens), Q92905. AID 651999, 2013. Purified CSN, SCF-Nedd8-OG deneddylation. 360,000 tested, 0.38% active. inhibition, % at 12.5 µM;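 active = pattern-corrected inhibition above about 35%, with an unprinted fluorescence ratio check between 0.5 and 1.5, limit read from the data, passing the limit was not always enough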;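 also: 0% = enzyme with substrate and 100% = substrate without enzyme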
#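 Assay system: purified human Csn5 enzyme expressed in HEK293T cells; Input: 0.24 nM Csn5 enzyme, final concentration; Reagent: 10 nM SCFSkp2-Nedd8OG; Compound dosing: 12.5 µM single point; Times: reaction 90 min, room temperature; Technique: fluorescence polarization readout.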
# Myeloid diff MLP – induction of myeloid progenitor differentiation, primary screen, cell-based, flow cytometry, MLPCN library; ER-HoxA9 myeloid progenitors, lysozyme-GFP differentiation; calls only at 10 µM; 360,000 tested, 1% active; AID 624256, 2012;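 active = normalized GFP-positive differentiation at or above the plate's own cutoff, the solvent-only control mean plus 3 SD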;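 also: cells exposed to compound for four days before flow analysis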
# TPT1 inh – Candida albicans TPT1 enzyme inhibitors, primary screen, biochemical, fluorescence polarization; 300,000 tested, 0.81% active; recombinant caTPT1, FP RNA substrate dephosphorylation; inhibition, % at 5 µM; tRNA 2'-phosphotransferase TPT1 (Candida albicans SC5314);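 active = inhibition above the mean of all tested compounds plus 3 SD, set per screening campaign, cut at about 24% in these data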;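 also: plate controls were DMSO alone for no effect and ferristatin control at 100 nM for full effect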
# caTPT1 confirm – Candida albicans TPT1 inhibitors, confirmation, biochemical, fluorescence polarization, triplicate; shares compounds with TPT1 inh; recombinant caTPT1, RNase T1 coupled; inhibition, % at 5 µM; 2,400 tested, 74% active; AID 2149, 2009;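 active = inhibition above the primary screen limit, the mean inhibition of all tested compounds plus 3 SD, cut at about 25% in these data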
# RNase T1 inh – RNase T1 inhibitors, counter-screen for TPT1 inhibitor project, biochemical, fluorescence polarization; shares compounds with TPT1 inh; RNase T1 cleavage, 1536-well; inhibition, % at 5 µM; 2,400 tested, 83% active;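 active = inhibition above the solvent-only control well mean plus 3 SD, limit set per screening run, cut at about 23% in these data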;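 also: plate controls were DMSO wells with enzyme for no effect and wells without RNase T1 for full effect; inhibitors block cleavage so intact labeled substrate keeps polarization high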
# Target sequence (P00651 whole entry, looked up): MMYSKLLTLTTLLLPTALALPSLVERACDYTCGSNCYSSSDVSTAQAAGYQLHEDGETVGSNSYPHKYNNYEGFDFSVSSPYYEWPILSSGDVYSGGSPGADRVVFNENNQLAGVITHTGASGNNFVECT
# Numbers without * were called inactive; i = inactive; ? = inconclusive; · = not tested or not shown; + = active, no number. In the library only some 2.3% were active in any assay of this set; here they are far more common.
SMILES,HNF4A DNA FP,Rpn11 block,CSN inh,Myeloid diff MLP,TPT1 inh,caTPT1 confirm,RNase T1 inh
N#C/C(=C\c1ccc(N2CCCCC2)o1)C(=O)Nc1cccc(Br)c1,133,·,109,+,168*,191*,172*
COc1ccccc1NC(=O)CSc1nnc(-c2ccccn2)n1Cc1ccco1,-1,0,0,i,-1,·,·
C/C(=N/Nc1nc(-c2ccccc2F)nc2ccccc12)c1ccccc1O,7,-1,-3,+,32*,36*,51*
COC(=O)c1ccc(OCCN2C3=NCCN3c3ccccc32)cc1,0,-1,-4,i,37*,1,4
COc1cc(/C=C2\SC(=Nc3cccnc3)NC2=O)cc(OC)c1OC,8,38,12,i,52*,73*,84*
CC(C)(C)S(=O)N1Cc2cc(C(=O)O)nc(-c3cccc(-c4cc5ccccc5o4)c3)c2[C@H]1CCO (stereo partly specified),-4,13,19,i,·,·,·
O=c1ccc(-c2ccc(S(=O)(=O)Nc3ccc(F)cc3)s2)n[nH]1,0,1,0,i,-4,·,·
Oc1c(C=Nc2cccc3cccnc23)sc2ccccc12,·,·,·,·,172*,152*,138*
CCN(CC)c1ccc2c(c1)OC(N)=C(C#N)C2c1cccnc1 (stereo unspecified),78,·,71,?,71*,57*,64*
Cn1c(C(=O)NC2CCCCC2)cc2c(=O)n(C)c3ccccc3c21,2,6,3,i,67*,2,1
Cc1cc(-c2cccs2)c2c(N)c(C(=O)c3ccc4c(c3)OCO4)sc2n1,33,4,15,+,37*,58*,67*
N#C/C(=C\c1ccc(N2CCOCC2)o1)c1nc2ccccc2[nH]1,34,·,-21,+,182*,158*,144*
CCN(CC)c1cccc(OCC(=O)N(C)CCC#N)c1,32,·,18,i,43*,41*,51*
N=C1/C(=C/c2coc3ccccc3c2=O)C(=O)N=C2SC(c3ccco3)=NN12,23,·,-65,i,59*,88*,97*
CC(=O)Nc1ccc(S(=O)(=O)Nc2nc3ccccc3nc2Nc2ccc(O)c(C(=O)O)c2)cc1,27,·,19,i,43*,24*,33*
O=C1NC(=S)N/C1=C/c1cc([N+](=O)[O-])ccc1O,-2,23,8,i,43*,43*,52*
CC(C)(C)NS(=O)(=O)c1cc(C(=O)Nc2sccc2C#N)ccc1Cl,28,·,31,i,36*,32*,43*
NC(=O)[C@@H]1CCCN1Cc1c(C(=O)N2CCc3ccccc3C2)nc2ccc(Cl)cn12,-7,-13,0,i,-8,·,·
CC(OC(=O)CCc1c[nH]c2ccccc12)C(=O)c1ccccc1 (stereo unspecified),1,1,3,i,2,·,·
COc1ccc(CCNS(=O)(=O)c2cccc(C)c2)cc1OC,1,0,0,i,1,·,·
O=[N+]([O-])c1ccc(C[n+]2cccc3ccc4cccnc4c32)cc1,1,2,-10,i,8,·,·
O=C1C2C3CCC(CC3)C2C(=O)N1c1ccccc1 (stereo unspecified),-1,0,4,i,1,·,·
N/C(=N\c1nc2c(c(=O)[nH]1)CCC2)Nc1cccc(Cl)c1,0,-7,-6,i,-3,·,·
c1ccc2c(c1)Cn1nnnc1-2,1,3,-1,i,-2,·,·
NC(=O)c1cc[n+](CC2=C(C(=O)O)N3C(=O)[C@@H](NC(=O)C(c4ccccc4)S(=O)(=O)[O-])[C@H]3SC2)cc1 (stereo partly specified),-78,38,17,i,41*,39*,9
SMILES,HNF4A DNA FP,Rpn11 block,CSN inh,Myeloid diff MLP,TPT1 inh,caTPT1 confirm,RNase T1 inh
O=C1CC(=O)N(CCc2ccc(F)cc2)C(=O)N1,11,19,13,i,39*,31*,40*
O=C(CSc1nc2ccccc2n1CC(=O)N1CCOCC1)N1CCCC1,2,0,-6,i,-2,·,·
CC(C)(C)c1csc(NC(=O)Cc2cccs2)n1,-2,5,5,i,99*,11,15
COc1ccc(-c2csc(NC(=O)c3c(C)noc3C)n2)cc1,5,4,-1,i,·,·,·
O=C(NCC[C@H]1CC[C@H](NS(=O)(=O)c2ccccc2F)[C@@H](CO)O1)c1ccc(F)cc1,0,·,0,i,·,·,·
CN(C)c1ccc(/C=C/c2nc3ccccc3c(=O)[nH]2)cc1,67*,·,5,i,64*,74*,83*
CC(C)(C)c1ccc(NC(=O)c2cc(C3CCCN(C(=O)CCc4ccccc4)C3)on2)cc1 (stereo unspecified),0,-1,3,i,·,·,·
CC(=O)Nc1ccc(/C=C2\Sc3ccccc3C2=O)cc1,4,2,-2,i,35*,41*,46*
CCn1c(O)c(/C=N/N=C/c2ccc(OC)cc2)c2cc(C3=NNC(=O)CC3)ccc21,95*,·,89*,i,47*,74*,86*
CSCCC(NC(=O)c1ccc(Cl)cc1Cl)C(=O)NCC(c1cccs1)N(C)C (stereo unspecified),-1,-2,-3,i,·,·,·
CC(C)(C)CC(=O)Nc1nn[nH]n1,1,-2,-6,i,27*,6,10
N#CC1=C(N)SC(N)=C(C#N)C1c1ccc([N+](=O)[O-])cc1,20,57*,26,i,40*,7,9
O=C(CCCN1C(=O)/C(=C/c2ccccc2Cl)SC1=S)NNC(=O)c1ccc(Cl)cc1,15,19,4,i,2,·,·
CCNC(=O)CSC1=N/C(=C\c2ccc(O)c(OCC)c2)C(=O)N1c1ccc(OC(F)F)cc1,90*,·,47*,i,90*,102*,97*
CCOC(=O)c1c(NC(=O)C2COc3ccccc3O2)sc2c1CCN(Cc1ccccc1)C2 (stereo unspecified),-4,8,-9,i,3,·,·
Cc1ccc(/C=N/N=C2/NC(=O)C(CC(=O)Nc3ccccc3)S2)o1 (stereo unspecified),-2,3,-3,i,-2,·,·
CCc1ccc(-n2c(=O)c3c(C)c(C(=O)N(C)C)sc3n(CC(=O)NCc3ccco3)c2=O)cc1,-1,2,-5,i,1,·,·

# High-throughput results (PubChem)
